Here are results for ten compounds from ChEMBL document CHEMBL1221396, “Resveratrol oligomers from Vatica albiramis” (J Nat Prod, 2010).

Activity calls are given as the source filed them. No cut-off for these calls is given here.

Data set [1] concerns HFF. The data set can be described thus: Antiinflammatory activity in human foreskin fibroblast assessed as inhibition of IL-1-beta-induced MMP1 production at 1 uM treated for 24 hrs before IL1-beta challenge measured after 24 hrs by Western blot analysis. Type of data set: functional, cell-based. In a few lines: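 Fibroblasts were grown in DMEM with 10% FBS at 37 °C under 5% CO2, seeded at 2 × 10⁵ cells/mL, grown to confluence, and treated for 24 h. Secreted MMP-1 was measured by western blot. Blots were blocked in TBS with 5% skim milk and 0.05% Tween-20 for 1 h at room temperature, incubated with primary antibody overnight at 4 °C, then with HRP secondary antibody for 1 h at room temperature.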
A general note: Immunoblotting shows a protein as a band on a membrane.

The test system of data set [2] is HFF. Nature of the data set: Cytotoxicity against human foreskin fibroblast at 1 uM. Type of data set: cell-based.

Consider `Oc1ccc([C@@H]2c3c(O)cc(O)cc3[C@@H]3c4c(cc(O)cc4[C@H]2[C@@H]2c4cc(O)cc5c4[C@@H](c4cc(O)cc(O)c4[C@H]2c2ccc(O)cc2)[C@H](c2ccc(O)cc2)O5)O[C@H]3c2ccc(O)cc2)cc1`, for which the inhibition entry in the data set on HFF [1] was “Active”. In addition, the Activity result in the data set with HFF [2] is reported as “Non-toxic”.
As to `OC[C@H]1O[C@@H](Oc2cc(O)cc([C@@H]3c4c(/C=C/c5ccc(O)cc5)cc(O[C@@H]5O[C@H](CO)[C@@H](O)[C@H](O)[C@H]5O)cc4O[C@H]3c3ccc(O)cc3)c2)[C@H](O)[C@@H](O)[C@@H]1O`, in the data set with HFF [1], the inhibition entry was “inactive”.
Regarding `Oc1ccc(/C=C/c2cc(O)cc3c2[C@@H](c2cc(O)cc(O)c2)[C@H](c2ccc(O)cc2)O3)cc1`, in the data set on HFF [1], the inhibition result is “inactive”.
Still for that read-out and setting: the same measure for `Oc1ccc(/C=C\c2cc(O)cc3c2[C@@H](c2cc(O)cc(O)c2)[C@H](c2ccc(O)cc2)O3)cc1`: “inactive”; for `Oc1ccc([C@H]2c3c(O)cc(O)cc3[C@@H]3c4c(cc(O)cc4[C@H]2O)O[C@H]3c2ccc(O)cc2)cc1`: “inactive”.
With `Oc1ccc([C@H]2c3c(O)cc4c(c3[C@@H]3[C@@H](c5ccc(O)cc5)c5c(O)cc6c(c5[C@H]23)[C@@H](c2cc(O)cc(O)c2)[C@H](c2ccc(O)cc2)O6)[C@@H](c2cc(O)cc(O)c2)[C@H](c2ccc(O)cc2)O4)cc1` [STENOPHYLLOL C], the inhibition entry in the data set with HFF [1] was “Active”. In the data set on HFF [2], the Activity entry is “Non-toxic”.
Take `OC[C@H]1O[C@@H](Oc2cc3c4c(c2)[C@@H]([C@@H]2c5cc(O)cc6c5[C@@H](c5cc(O)cc(O)c5[C@H]2c2ccc(O)cc2)[C@H](c2ccc(O)cc2)O6)[C@H](c2ccc(O)cc2)c2c(O)cc(O)cc2[C@H]4[C@H](c2ccc(O)cc2)O3)[C@H](O)[C@@H](O)[C@@H]1O` [VATALBINOSIDE A]: the inhibition result in the data set on HFF [1] was “Active”. Further, the Activity result in the data set on HFF [2] is “Non-toxic”.
On to `Oc1ccc([C@@H]2c3c(O)cc(O)cc3[C@@H]3c4c(cc(O)cc4[C@H]2[C@@H]2c4cc(O)c([C@@H](c5ccc(O)cc5)[C@@H]5c6c(c(O)cc7c6[C@@H](c6cc(O)cc(O)c6)[C@H](c6ccc(O)cc6)O7)[C@H](c6cc(O)cc7c6[C@H](c6cc(O)cc(O)c6)[C@@H](c6ccc(O)cc6)O7)[C@H]5c5ccc(O)cc5)c5c4[C@@H](c4cc(O)cc(O)c4[C@H]2c2ccc(O)cc2)[C@H](c2ccc(O)cc2)O5)O[C@H]3c2ccc(O)cc2)cc1` [VATERIAPHENOL A], for which the inhibition result with HFF [1] is “Active”. Further, in the data set on HFF [2], the Activity entry is “Non-toxic”.
For the compound `Oc1ccc([C@@H]2c3c(O)cc4c(c3[C@@H]3c5c(O)cc6c(c5[C@H]2[C@H]3c2ccc(O)cc2)[C@@H](c2cc(O)cc(O)c2)[C@H](c2ccc(O)cc2)O6)[C@@H](c2cc(O)cc(O)c2)[C@H](c2ccc(O)cc2)O4)cc1` [VATICANOL C], the inhibition result with HFF [1] was “Active”. Besides, the Activity result in the data set on HFF [2] is “Non-toxic”.
As for `Oc1ccc([C@@H]2c3c(O)cc(O)cc3[C@@H]3c4c(cc(O)c5c4[C@@H]2[C@H](c2ccc(O)cc2)[C@H]5c2cc(O)cc4c2[C@@H](c2cc(O)cc(O)c2)[C@H](c2ccc(O)cc2)O4)O[C@H]3c2ccc(O)cc2)cc1` [Vaticanol B], the inhibition entry in the data set on HFF [1] is “Active”. The Activity entry with HFF [2] is on record as “Non-toxic”.
